Results: ChEMBL document CHEMBL4373640, “Synthesis and antitumor activity of aza-brazilan derivatives containing imidazolium salt pharmacophores” (Medchemcomm, 2019)

Assays:
[1] = Induction of apoptosis in human SMMC-7221 cells assessed as viable cells at 2 uM after 48 hrs by AnnexinV-FITC/propidium iodide staining based FACSCalibur flow cytometry analysis (reference value: 89.8 %); assay type: functional; conditions: SMMC-7221, 48 h, read-out: Activity
SW480 = test: Cytotoxicity against human SW480 cells assessed as reduction in cell viability after 48 hrs by MTS assay; assay type: functional, cell-based; conditions: SW480, 48 h
Outline: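 Cells (5 × 10^3 per well) were plated 12 h before treatment, then exposed continuously to compound for 48 h. MTS was added, with 1–4 h incubation at 37 °C and OD read at 490 nm. IC50 is the concentration cutting OD by 50% versus untreated cells, taken from dose–response curves. Values are the mean of three independent determinations.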

[2] = Induction of apoptosis in human SMMC-7221 cells assessed as necrotic cells at 1 uM after 48 hrs by AnnexinV-FITC/propidium iodide staining based FACSCalibur flow cytometry analysis (reference value: 2.34 %); assay type: functional
[3] = Cell cycle arrest in human SMMC-7221 cells assessed as accumulation at S phase at 2 uM after 24 hrs by propidium iodide/RNase A staining based FACSCalibur flow cytometry analysis (reference value: 14.733 +/- 1.29 %); assay type: functional
[4] = Cell cycle arrest in human SMMC-7221 cells assessed as accumulation at G2/M phase at 1 uM after 24 hrs by propidium iodide/RNase A staining based FACSCalibur flow cytometry analysis (reference value: 8.21 +/- 0.38 %); assay type: functional
[5] = Induction of apoptosis in human SMMC-7221 cells assessed as late apoptotic cells at 4 uM after 48 hrs by AnnexinV-FITC/propidium iodide staining based FACSCalibur flow cytometry analysis (reference value: 7.7 %); assay type: functional
[6] = Induction of apoptosis in human SMMC-7221 cells assessed as early apoptotic cells at 1 uM after 48 hrs by AnnexinV-FITC/propidium iodide staining based FACSCalibur flow cytometry analysis (reference value: 0.106 %); assay type: functional
[7] = Induction of apoptosis in human SMMC-7221 cells assessed as early apoptotic cells at 8 uM after 48 hrs by AnnexinV-FITC/propidium iodide staining based FACSCalibur flow cytometry analysis (reference value: 0.106 %); assay type: functional
[8] = Cell cycle arrest in human SMMC-7221 cells assessed as accumulation at G2/M phase at 2 uM after 24 hrs by propidium iodide/RNase A staining based FACSCalibur flow cytometry analysis (reference value: 8.21 +/- 0.38 %); assay type: functional

Work on `COc1cccc2c1N(CCCn1c[n+](Cc3ccc(C)cc3)c3cc(C)c(C)cc31)C[C@@H]1Cc3ccc(Br)cc3[C@H]21.[Br-]` yielded a viability at 2 µM [1] of 77.7%, an IC50 (SW480) of 750 nM and an Activity [2] of 5.66%. For the same compound, the Activity [3] was 9.27%, the Activity [4] was 7.64% and the Activity [5] was 76.8%. It also gave an Activity [6] of 0.529%, an Activity [7] of 0.157% and an Activity [8] of 9.16%.
